# According to article PMC11815446 (Open Heart, 2025):
# Where a name gives a salt, the structure may show the parent alone.
# Columns and labels:
# [1] = two-step process in the liver; ref 8 9; cited from earlier work
# [2] = tested on: ADP-induced platelet aggregation; experiment: ADP-induced platelet aggregation in whole blood, impedance aggregometry; type: in vivo, human; settings: for mean %inhibition of platelet aggregation: all subjects
# CYP2C19 = settings: ref 8 9; cited from earlier work
# [3] = Safety assessment, treatment emergent adverse events; type: in vivo, human; settings: A n=40, B n=39
# Method in brief: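 Healthy Indian adults (18–45 y, BMI 18.50–29.90 kg/m²) were CYP2C19-genotyped at two laboratories as *1/*1 or *2/*2. Randomised two-period crossover: loading dose day 1, then once-daily maintenance doses days 2–6, with a washout of at least 14 days. The investigator recorded adverse events throughout the study, along with PT/PTT, vital signs, ECGs, haematology, blood chemistry, urinalysis and physical examinations.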
structure (smiles),measurement,setting,value
"COC(=O)[C@H](c1ccccc1Cl)N1CCc2sccc2C1 [Clopidogrel, Hydrogen sulfate;hydron;methyl (2S)-2-(2-chlorophenyl)-2-(6,7-dihydro-4H-thieno[3,2-c]pyridin-5-yl)acetate]",share of the drug converted to the active metabolite H4,[1],15%
same,mean %inhibition of platelet aggregation,"[2]; 6 hours postdose (loading dose: AT-10 40 mg, clopidogrel 300 mg)",18.53%
same,mean %inhibition of platelet aggregation,"[2]; 6 hours postdose on day 6 (maintenance dose: AT-10 10 mg, clopidogrel 75 mg)",51.19%
same,time at which inhibition of ADP-induced platelet aggregation reaches the peak,[2]; postdose,around 6 hours
same,contribution of CYP2C19 to the first metabolic step (Step 1),CYP2C19,45%
same,Treatment emergent adverse events: Anxiety,[3],00.0 (00.0) n (%) E
same,Treatment emergent adverse events: Cough,[3],00.0 (00.0) n (%) E
same,Treatment emergent adverse events: Psychiatric disorders,[3],00.0 (00.0) n (%) E
same,"Treatment emergent adverse events: Respiratory, thoracic and mediastinal disorders",[3],00.0 (00.0) n (%) E
